Where two headings read alike, the source gives them in different places.
What was measured:
[1] = Flavopiridol plasma pharmacokinetics in patients; assay type: in vivo, human
[2] = test system: patients with advanced solid tumors; assay: Phase I dose escalation: toxicity; assay type: in vivo, human
Outline: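 Open-label, non-randomized 3+3 escalation in groups of 3–6, outpatient, with no intra-patient escalation. […] DLT was grade 4 hematologic or grade 3–4 non-hematologic toxicity (including diarrhea despite prophylaxis), or delay allowing fewer than 2 treatments in weeks 1–3. MTD was one level below the dose at which ≥2 patients had first-cycle DLT.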

[3] = Vorinostat serum pharmacokinetics in patients; assay type: in vivo, human
[4] = cited from earlier work
[5] = cited from earlier work; remark: listed apart in the source
[6] = test system: patients; details: PO daily × 3 days, every 14 days, with infusional fluorouracil and leucovorin; cited from earlier work

SMILES	Cmax ([1]; human, plasma, intravenous) [µM]	patients achieving flavopiridol Cmax of ≥2 μM ([1]; patients tested (20)) [%]	maximum tolerated dose (MTD), flavopiridol ([2]; 21-d schedule, bolus over 1 hr days 2 and 9, with vorinostat 600 mg/d) [mg/m^2]	maximum tolerated dose (MTD), flavopiridol ([2]; 28-d schedule, split dose days 2 and 16, with vorinostat 800 mg/d)	patients achieving vorinostat Cmax ≥2.5 μM ([3]; 800 mg dose level (MTD)) [%]	increase of vorinostat Cmax by flavopiridol ([3]; cycle 1 versus cycle −1, all patients, 95% CI 11%–43%) [%]	maximum tolerated dose (MTD) of vorinostat ([2]; 21-d schedule: days 1–3 and 8–10, with flavopiridol 60 mg/m^2 over 1 hr days 2 and 9) [mg/day]	maximum tolerated dose (MTD) of vorinostat ([2]; 28-d schedule: days 1–3 and 15–17, with split-dose flavopiridol days 2 and 16) [mg/day]	vorinostat level that enhances chemotherapy in vitro [4] [µM]	Cmax ([5]; read-out: average Cmax, vorinostat in combination with carboplatin and paclitaxel or FOLFOX) [µM]	Cmax ([5]; standard dose 400 mg PO daily continuously) [µM]	Cmax ([5]; vorinostat 900 mg/m^2 IV daily × 3 days every 3 weeks) [µM]	MTD of vorinostat [6]
CN1CC[C@H](c2c(O)cc(O)c3c(=O)cc(-c4ccccc4Cl)oc23)[C@H](O)C1 [flavopiridol]	3.92	90	60	30 mg/m^2 over 30 min followed by 30 mg/m^2 over 4 h	–	–	–	–	–	–	–	–	–
O=C(CCCCCCC(=O)Nc1ccccc1)NO [vorinostat, suberoylanilide hydroxamic acid]	–	–	–	–	86	27	600	800	> 2.5	< 2	~2.5	> 30	1,700 mg
